From PMC4100979 (Chembiochem : a European journal of chemical biology, 2013)
“Also recorded” adds a separate entry of the source.

Assays:
[1] = test system: INS 832/3 cells; experiment: Insulin secretion; format: cell-based, rat; conditions: 20 mM glucose vs 1 mM glucose, 2 hour incubation; p<0.05
Outline: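 INS 832/3 cells were seeded at 500,000/well and grown 72 h. They were rinsed in HBSS with 1 mM glucose, then held 2 h in the same. Medium was replaced with the test glucose level (1 or 20 mM) ± secretagogues for 2 h. Secreted insulin was measured by rat insulin ELISA (ng/ml) and expressed as % of the mean 1 mM glucose secretion within each experiment.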

[2] = test system: GLP-1R and SUR1 on βTC3 cells; experiment: Competition of 15 nM Eu-GLP-1/Glb 10 by unlabelled monomers in live βTC3 cells; format: binding; conditions: 1.6 nM monomer vs 15 nM Eu-GLP-1/Glb 10, 1 hr, Figure 3
Outline: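 βTC3 cells, ~70,000/well, grown 3 days. They were exposed for 1 h to 15 nM Eu-labelled bivalent ligand with 4.1 fM or 1.6 nM unlabelled GLP-1 or Glb, in RPMI binding medium (1 mM 1,10-phenanthroline, 200 mg/L bacitracin, 0.5 mg/L leupeptin, 0.2% BSA). Non-specific binding was not measured. Cells were washed three times, then given enhancement solution for ≥30 min at 37°C. Eu time-resolved fluorescence was read at 340/615 nm. Quadruplicates unless noted.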

[3] = molecular target: T1, GLP-1R on βTC3 cells (Mus musculus, UniProt O35659); experiment: Saturation binding of bivalent Eu-labelled ligand in presence of unlabelled Glb; conditions: 300 nM Glb, below 35 nM Eu-ligand
T1 sequence (O35659 22-463): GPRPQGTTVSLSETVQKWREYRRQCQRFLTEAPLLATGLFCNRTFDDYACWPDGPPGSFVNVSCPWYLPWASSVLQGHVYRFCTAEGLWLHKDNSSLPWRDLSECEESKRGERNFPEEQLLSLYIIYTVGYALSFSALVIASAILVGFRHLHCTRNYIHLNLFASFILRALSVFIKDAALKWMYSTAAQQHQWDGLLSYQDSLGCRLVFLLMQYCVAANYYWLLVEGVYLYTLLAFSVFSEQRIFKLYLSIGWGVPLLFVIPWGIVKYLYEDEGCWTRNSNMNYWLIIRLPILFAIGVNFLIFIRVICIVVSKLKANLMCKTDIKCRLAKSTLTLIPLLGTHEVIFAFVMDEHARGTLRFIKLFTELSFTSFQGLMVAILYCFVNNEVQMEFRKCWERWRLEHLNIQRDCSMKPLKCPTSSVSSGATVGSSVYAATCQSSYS

Row | Compound | induction of insulin secretion by glucose [1] | effect of unlabelled monomer on bivalent binding [2] | effect of unlabelled Glb on high affinity binding of Eu-GLP-1/Glb 10 [3]
1 | OC[C@H]1OC(O)[C@H](O)[C@@H](O)[C@@H]1O (stereo partly shown) [glucose] | ~ 4 fold |  | 
2 | GLP-1: unlabelled GLP-1 monomer used as competitor |  | bivalent binding is lost | 
3 | COc1ccc(Cl)cc1C(=O)NCCc1ccc(S(=O)(=O)NC(=O)NC2CCCCC2)cc1 [Glb, glibenclamide] |  | bivalent binding is lost | blocks high affinity binding; also recorded: blocked the high affinity binding
